Values after ≈ are worked out from the molar mass of the structure shown. Active and inactive are the calls of the source. The calls are words filed in the database; no cut-off is given here. Starred links: 1 amine or outer side, 2 acyl side, 3 side chain; linkers in the order of their positions; H or OH if unused. Positions of bridges follow the written chain, without caps; N, C: chain ends. Non-standard residues stand in square brackets, D forms with d. Residues, ends and D or L forms follow the SMILES beside them. *: point of attachment. Orn(4R-OH,5R-OH) = O=C([C@H](C[C@@H](O)[C@@H](O)N[*:3])N[*:1])[*:2]; hTyr(3S-OH,4S-OH) = N[C@H](C(=O)O)[C@H](O)[C@@H](O)c1ccc(O)cc1; Pro(3S-OH,4S-Me) = C[C@H]1CN[C@H](C(=O)O)[C@H]1O; Palmitoyl = CCCCCCCCCCCCCCCC(=O)*; Hyp = O=C(O)[C@@H]1C[C@@H](O)CN1
Legend:
Saccharomyces cerevisiae [1] = assay: […] activity against Saccharomyces cerevisiae AY-10 after 24 hrs by microdilution method; assay type: functional; settings: AY-10, 24 h
Saccharomyces cerevisiae [2] = assay: Fungicidal activity against Saccharomyces cerevisiae AY-10-R4 mutant after 24 hrs by microdilution method; assay type: functional; settings: AY-10-R4, 24 h
Saccharomyces cerevisiae [3] = assay: Fungicidal activity against Saccharomyces cerevisiae AY-10-R11 mutant after 24 hrs by microdilution method; assay type: functional; settings: AY-10-R11, 24 h
Saccharomyces cerevisiae [4] = assay: Fungicidal activity against Saccharomyces cerevisiae AY-10-R15 mutant after 24 hrs by microdilution method; assay type: functional; settings: AY-10-R15, 24 h
Saccharomyces cerevisiae [5] = assay: Fungicidal activity against Saccharomyces cerevisiae AY-10-R16 mutant after 24 hrs by microdilution method; assay type: functional; settings: AY-10-R16, 24 h
Saccharomyces cerevisiae [6] = assay: […] activity against Saccharomyces cerevisiae AY-10 transformed with empty vector pRS416 after 24 hrs by microdilution method; assay type: functional; settings: AY-10, 24 h
Saccharomyces cerevisiae [7] = assay: […] activity against Saccharomyces cerevisiae AY-10 transformed with pRS416-13 carrying ADP1 gene after 24 hrs by microdilution method; assay type: functional; settings: AY-10, 24 h
Saccharomyces cerevisiae [8] = assay: […] activity against Saccharomyces cerevisiae AY-10 transformed with pRS416-31 carrying KRE6 gene after 24 hrs by microdilution method; assay type: functional; settings: AY-10, 24 h
Saccharomyces cerevisiae [9] = assay: Inhibition of beta-1,6-Glucan synthesis in Saccharomyces cerevisiae AY-10 assessed as reduction in [14C]glucose incorporation at 0.078 to 1.25 ug/ml after 1 hr; assay type: functional, organism-based; settings: at 0.078 to 1.25 µg/mL
In short: (§1)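 Exponentially growing cells in RPMI 1640 (absorbance ~0.6 at 595 nm) incubated at 30°C with drug plus [14C]glucose at 2 μCi/ml. Cells extracted twice with 3% NaOH at 80°C, then the insoluble material digested overnight at 30°C with Zymolyase 100T (1 mg/ml, pH 7.5). The soluble fraction was dialysed to remove β-1,3-glucan oligosaccharides, and the retained β-1,6-glucan was counted by scintillation. Read-out is percent change in incorporated radioactivity versus the drug-free control.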

Saccharomyces cerevisiae [10] = assay: Inhibition of beta-1,6-Glucan synthesis in Saccharomyces cerevisiae AY-10 assessed as reduction in [14C]glucose incorporation at 0.078 to 1.25 ug/ml after 3 hrs; assay type: functional, organism-based; settings: at 0.078 to 1.25 µg/mL; in short: as §1
Saccharomyces cerevisiae [11] = assay: Inhibition of beta-1,6-Glucan synthesis in Saccharomyces cerevisiae AY-10 assessed as reduction in [14C]glucose incorporation at 0.078 ug/ml after 1 hr; assay type: functional, organism-based; settings: at 0.078 µg/mL; in short: as §1
Saccharomyces cerevisiae [12] = assay: Inhibition of beta-1,6-Glucan synthesis in Saccharomyces cerevisiae AY-10 assessed as reduction in [14C]glucose incorporation at 0.078 ug/ml after 3 hrs; assay type: functional, organism-based; settings: at 0.078 µg/mL; in short: as §1
Nakaseomyces glabratus [13] = assay: Inhibition of beta-1,6-Glucan synthesis in Candida glabrata IFO0622 assessed as reduction in [14C]glucose incorporation at 0.025 to 4 ug/ml after 3 hrs; assay type: functional, organism-based; in short: as §1
Saccharomyces cerevisiae [14] = assay: Inhibition of beta-1,6-Glucan synthesis in Saccharomyces cerevisiae AY-10 assessed as reduction in [14C]glucose incorporation at 0.039 to 0.625 ug/ml after 1 hr; assay type: functional, organism-based; settings: at 0.039 to 0.625 µg/mL; in short: as §1
Saccharomyces cerevisiae [15] = assay: Inhibition of beta-1,6-Glucan synthesis in Saccharomyces cerevisiae AY-10 assessed as reduction in [14C]glucose incorporation at 0.039 to 0.625 ug/ml after 3 hrs; assay type: functional, organism-based; settings: at 0.039 to 0.625 µg/mL; in short: as §1
Saccharomyces cerevisiae [16] = assay: Inhibition of beta-1,3-Glucan synthesis in Saccharomyces cerevisiae AY-10 assessed as reduction in [14C]glucose incorporation at 0.039 to 0.625 ug/ml after 1 hr; assay type: functional, organism-based
In short: (§2)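 Exponential cells in RPMI 1640 at A595 about 0.6, pulse-labelled with [14C]glucose 2 μCi/ml plus drug at 30°C, sampled at 1 and 3 h. Cell wall fractionated: mannan from 3% NaOH extracts at 80°C by Fehling's reaction; residue digested with Zymolyase 100T (1 mg/ml), insoluble part = chitin; β-1,3-glucan = total glucan minus dialysed β-1,6-glucan. Scintillation counting; % change versus untreated.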

Saccharomyces cerevisiae [17] = assay: Inhibition of beta-1,3-Glucan synthesis in Saccharomyces cerevisiae AY-10 assessed as reduction in [14C]glucose incorporation at 0.039 to 0.625 ug/ml after 3 hrs; assay type: functional, organism-based; in short: as §2
Saccharomyces cerevisiae [18] = assay: Inhibition of beta-1,6-Glucan synthesis assessed as reduction in [14C]glucose incorporation at 0.025 to 4 ug/ml after 1 hr; settings: AY-10
Saccharomyces cerevisiae [19] = assay: Antifungal activity against Saccharomyces cerevisiae YPH500 after 24 hrs by microdilution method; assay type: functional; settings: YPH500, 24 h
In short: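 CLSI broth microdilution, incubated at 30°C, starting inoculum 1 × 10^3 to 3 × 10^3 cells/ml; drugs from DMSO, final DMSO below 1%. MIC-0 is the lowest concentration giving an optically clear well. MIC-2 is read with alamar blue as a 50% drop in A570 versus the drug-free control; both endpoints were recorded.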

Candida albicans [20] = assay: Antifungal activity against Candida albicans ATCC 24433 after 24 hrs by microdilution method; assay type: functional; settings: ATCC 24433, 24 h
In short: (§3)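 CLSI broth microdilution run at 30°C instead of standard temperature; starting inoculum 1 × 10^3 to 3 × 10^3 cells/ml; DMSO under 1% final. Endpoints: MIC-0 = lowest concentration giving an optically clear well; MIC-2 = 50% drop versus drug-free control in absorbance at 570 nm with alamar blue redox indicator, used because treated cells clump.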

Candida albicans [21] = assay: Antifungal activity against Candida albicans ATCC MYA-573 after 24 hrs by microdilution method; assay type: functional; settings: ATCC MYA-573, 24 h; in short: as §3
Nakaseomyces glabratus [22] = assay: Antifungal activity against Candida glabrata IFO0622 after 24 hrs by microdilution method; assay type: functional; settings: IFO0622, 24 h; in short: as §3
Nakaseomyces glabratus [23] = assay: Antifungal activity against Candida glabrata ATCC 200918 after 24 hrs by microdilution method; assay type: functional; settings: ATCC 200918, 24 h; in short: as §3
Candida tropicalis [24] = assay: Antifungal activity against Candida tropicalis ATCC 200956 after 24 hrs by microdilution method; assay type: functional; settings: ATCC 200956, 24 h; in short: as §3
Candida tropicalis [25] = assay: Antifungal activity against Candida tropicalis TIMM0313 after 24 hrs by microdilution method; assay type: functional; settings: TIMM0313, 24 h; in short: as §3
Pichia kudriavzevii = assay: Antifungal activity against Candida krusei TIMM0269 after 24 hrs by microdilution method; assay type: functional; settings: TIMM0269, 24 h; in short: as §3
Candida parapsilosis = assay: Antifungal activity against Candida parapsilosis IFO1396 after 24 hrs by microdilution method; assay type: functional; settings: Lodderomyces parapsilosis, IFO1396, 24 h; in short: as §3
Clavispora lusitaniae = assay: Antifungal activity against Candida lusitaniae ATCC 200951 after 24 hrs by microdilution method; assay type: functional; settings: ATCC 200951, 24 h; in short: as §3
Kluyveromyces marxianus = assay: Antifungal activity against Candida kefyr ATCC 46764 after 24 hrs by microdilution method; assay type: functional; settings: ATCC 46764, 24 h; in short: as §3
Cryptococcus neoformans = assay: Antifungal activity against Cryptococcus neoformans ATCC 90112 after 24 hrs by microdilution method; assay type: functional; settings: ATCC 90112, 24 h; in short: as §3
Trichosporon asahii = assay: Antifungal activity against Trichosporon asahii ATCC 90039 after 24 hrs by microdilution method; assay type: functional; settings: ATCC 90039, 24 h; in short: as §3
Aspergillus fumigatus = assay: Antifungal activity against Aspergillus fumigatus ATCC 36607 after 24 hrs by microdilution method; assay type: functional; settings: ATCC 36607, 24 h; in short: as §3
Aspergillus flavus = assay: Antifungal activity against Aspergillus flavus ATCC 64025 after 24 hrs by microdilution method; assay type: functional; settings: ATCC 64025, 24 h; in short: as §3
Aspergillus terreus = assay: Antifungal activity against Aspergillus terreus ATCC 28301 after 24 hrs by microdilution method; assay type: functional; settings: ATCC 28301, 24 h; in short: as §3

SMILES: Nc1nc(=O)[nH]cc1F [FLUCYTOSINE]
- MIC (Saccharomyces cerevisiae [1]): 2 µg/mL (≈ 15.5 µM)
- MIC (Saccharomyces cerevisiae [2]): 2 µg/mL (≈ 15.5 µM)
- MIC (Saccharomyces cerevisiae [3]): 4 µg/mL (≈ 31 µM)
- MIC (Saccharomyces cerevisiae [4]): 4 µg/mL (≈ 31 µM)
- MIC (Saccharomyces cerevisiae [5]): 2 µg/mL (≈ 15.5 µM)
- MIC (Saccharomyces cerevisiae [6]): 2 µg/mL (≈ 15.5 µM)
- MIC (Saccharomyces cerevisiae [7]): 4 µg/mL (≈ 31 µM)
- MIC (Saccharomyces cerevisiae [8]): 2 µg/mL (≈ 15.5 µM)

SMILES: C[C@@H]1[C@H](O)[C@@H](C)/C=C/C=C/C=C/C=C/C=C/C=C/C=C/[C@H](O[C@@H]2O[C@H](C)[C@@H](O)[C@H](N)[C@@H]2O)C[C@@H]2O[C@](O)(C[C@@H](O)C[C@@H](O)[C@H](O)CC[C@@H](O)C[C@@H](O)CC(=O)O[C@H]1C)C[C@H](O)[C@H]2C(=O)O [AMPHOTERICIN B]
- MIC (Saccharomyces cerevisiae [1]): 0.25 µg/mL (≈ 0.271 µM)
- MIC (Saccharomyces cerevisiae [2]): 0.0625 µg/mL (≈ 0.0676 µM)
- MIC (Saccharomyces cerevisiae [3]): 0.125 µg/mL (≈ 0.135 µM)
- MIC (Saccharomyces cerevisiae [4]): 0.25 µg/mL (≈ 0.271 µM)
- MIC (Saccharomyces cerevisiae [5]): 0.25 µg/mL (≈ 0.271 µM)
- MIC (Saccharomyces cerevisiae [6]): 0.25 µg/mL (≈ 0.271 µM)
- MIC (Saccharomyces cerevisiae [7]): 0.125 µg/mL (≈ 0.135 µM)
- MIC (Saccharomyces cerevisiae [8]): 0.25 µg/mL (≈ 0.271 µM)

SMILES: CCCCCCCCCCCCCCCC(=O)N[C@H]1C[C@@H](O)[C@@H](O)NC(=O)[C@@H]2[C@@H](O)[C@@H](C)CN2C(=O)[C@H]([C@@H](C)O)NC(=O)[C@H]([C@H](O)[C@@H](O)c2ccc(O)cc2)NC(=O)[C@@H]2C[C@@H](O)CN2C(=O)[C@H]([C@@H](C)O)NC1=O [ACULEACIN A] (Palmitoyl-[Orn(4R-OH,5R-OH)]T[Hyp][hTyr(3S-OH,4S-OH)]T[Pro(3S-OH,4S-Me)]; lactam 1-C)
- inhibition (Saccharomyces cerevisiae [9]): Active
- inhibition (Saccharomyces cerevisiae [10]): Active
- inhibition (Saccharomyces cerevisiae [11]): Active
- inhibition (Saccharomyces cerevisiae [12]): Active
- Activity (Nakaseomyces glabratus [13]): Active
- inhibition (Saccharomyces cerevisiae [14]): inactive
- inhibition (Saccharomyces cerevisiae [15]): inactive
- inhibition (Saccharomyces cerevisiae [16]): Active
- inhibition (Saccharomyces cerevisiae [17]): Active
- MIC (Saccharomyces cerevisiae [1]): 0.5 µg/mL (≈ 0.483 µM)
- MIC (Saccharomyces cerevisiae [2]): 0.125 µg/mL (≈ 0.121 µM)
- MIC (Saccharomyces cerevisiae [3]): 0.25 µg/mL (≈ 0.241 µM)
- MIC (Saccharomyces cerevisiae [4]): 0.5 µg/mL (≈ 0.483 µM)
- MIC (Saccharomyces cerevisiae [5]): 0.25 µg/mL (≈ 0.241 µM)
- MIC (Saccharomyces cerevisiae [6]): 0.5 µg/mL (≈ 0.483 µM)
- MIC (Saccharomyces cerevisiae [7]): 0.25 µg/mL (≈ 0.241 µM)
- MIC (Saccharomyces cerevisiae [8]): 0.5 µg/mL (≈ 0.483 µM)
- Activity (Saccharomyces cerevisiae [18]): Active

SMILES: OC(Cn1cncn1)(Cn1cncn1)c1ccc(F)cc1F [FLUCONAZOLE]
- MIC50 (Saccharomyces cerevisiae [19]): 4 µg/mL (≈ 13.1 µM)
- MIC50 (Candida albicans [20]): 0.25 µg/mL (≈ 0.816 µM)
- MIC50 (Candida albicans [21]): > 64 µg/mL
- MIC50 (Nakaseomyces glabratus [22]): 2 µg/mL (≈ 6.53 µM)
- MIC50 (Nakaseomyces glabratus [23]): 16 µg/mL (≈ 52.2 µM)
- MIC50 (Candida tropicalis [24]): 16 µg/mL (≈ 52.2 µM)
- MIC50 (Candida tropicalis [25]): 0.25 µg/mL (≈ 0.816 µM)
- MIC50 (Pichia kudriavzevii): > 64 µg/mL
- MIC50 (Candida parapsilosis): 1 µg/mL (≈ 3.27 µM)
- MIC50 (Clavispora lusitaniae): 0.063 µg/mL (≈ 0.206 µM)
- MIC50 (Kluyveromyces marxianus): 0.25 µg/mL (≈ 0.816 µM)
- MIC50 (Cryptococcus neoformans): 2 µg/mL (≈ 6.53 µM)
- MIC50 (Trichosporon asahii): 4 µg/mL (≈ 13.1 µM)
- MIC50 (Aspergillus fumigatus): > 64 µg/mL
- MIC50 (Aspergillus flavus): > 64 µg/mL
- MIC50 (Aspergillus terreus): > 64 µg/mL

Reference: ChEMBL document CHEMBL1629587, “Discovery of a small-molecule inhibitor of {beta}-1,6-glucan synthesis” (2009)
